The full list was thinned out, with hits kept by preference.
HUVEC inhibit: inhibitors of HUVEC proliferation, primary screen, cell-based, 384-well; CellTiter-Glo luminescence, 72 h; stronger effect = lower value; viability, % at 10 µM (by protocol); 1.1% of 86,000 active; AID 648, 2007;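 active = viability at or below 30%; inactive = viability above 30%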;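 also: 100% = median luminescence of DMSO-only cell control wells on each plate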
HCT116 bCat-KO: primary screen for growth suppressors in beta-catenin knockout HCT116 cells (colon tumor, human); AID 818, 2007; HCT116 beta-catenin knockout viability, CellTiter-Glo, 60 h; stronger effect = lower value; viability, % at 10 µM; 1.5% of 140,000 active;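 active = viability at or under a set limit, the compound median less 4 SD, cut at about 6% in these data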;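 also: 0% = Hyamine 1622 control at 20 µM and 100% = untreated cell control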
Lung fibro prol: antiproliferative effect on LL 47 fibroblasts – human, LL 47 cells, CellTiter-Glo luminescence, primary screen | LL 47 human lung fibroblast viability, ATP luminescence; stronger effect = lower value | viability, % at 10 µM | 1.1% of 85,000 active | AID 719, 2007;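 active = viability at or below 50% in the single dose screen; inactive = viability above 50%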;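 also: compound exposure lasted 72 h before the ATP readout; 100% = median luminescence of untreated cell-only wells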
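Material: human lung fibroblast line LL 47, low passage; Evaluation: viability percentage against median untreated-cell control; Buffer or medium: 15% FBS in IMEM; Incubation: 72 h compound exposure at 37 °C after overnight plating; Dosing: 0.1% DMSO in all compound wells; Measured by: CellTiter-Glo luminescence.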
PTEN del growth: growth suppression of PTEN-null HCT116, primary screen, cell-based, CellTiter-Glo; HCT116 PTEN-null viability, 60 h; stronger effect = lower value; viability, % at 10 µM; 1.2% of 140,000 active; AID 827, 2007;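 active = viability at or below a set limit, 4 SD under the median of all tested compounds, cut at about 3.7% in these data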;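 also: PTEN knockout HCT116 line with beta catenin targeted HCT116 as companion control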
H69AR growth 86K: proliferation blockers of H69AR lung cancer cells, primary screen, cell-based, human, 86K library. H69AR lung tumor viability, ATP luminescence, 72 h; stronger effect = lower value. viability, % at 10 µM. 6% of 85,000 active. AID 598, 2007;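 active = viability at or below 40%; inactive = viability above 40%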;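 also: multidrug resistant small cell line overexpressing MRP-1 efflux transporter; 100% = mean luminescence of untreated control wells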
Numbers without * were called inactive; . = not tested or not shown.

SMILES	HUVEC inhibit	HCT116 bCat-KO	Lung fibro prol	PTEN del growth	H69AR growth 86K
CSc1nc(SCC(=O)NCc2ccco2)c2c3c(sc2n1)COC(C)(C)C3	62.2	31.3	61.8	39.6	23.4*
CC(=O)Nc1ccc(S(=O)(=O)Nc2c(C)nn(-c3ccccc3)c2C)cc1	90.7	79.7	88.2	73.7	48.9
COc1ccc(C2C=C(c3ccc(Br)s3)Nc3ncnn32)cc1OC (configuration not stated)	.	86.5	.	76.0	.
CCCN(CCO)Cc1ccc(F)c(Br)c1	.	97.4	.	113.5	.
Cn1c(=O)c2c(nc(Br)n2CC(=O)C23CC4CC(CC(C4)C2)C3)n(C)c1=O	81.8	68.6	97.8	75.5	32.3*
O=C/C(=C\Nc1ccc(Cl)cn1)c1nc2cc(Cl)ccc2o1	34.7	68.2	89.4	56.2	38.3*
COc1ccc(NC(=O)NN(C(=O)c2ccccc2)C(C)(C)C)cc1	.	87.0	.	93.1	.
O=C(C1CCCN(S(=O)(=O)Cc2ccccc2)C1)N1CCC(Cc2ccccc2)CC1 (configuration not stated)	86.4	76.9	99.2	83.6	26.3*
CC(C)(C)C1CCc2c(sc(NC(=O)c3cccs3)c2C(N)=O)C1 (configuration not stated)	88.4	68.3	23.5*	62.0	34.2*
Cc1ccc(N2C(=O)[C@@H]3C(C(=O)C(c4ccccc4)c4ccccc4)=NN[C@@H]3C2=O)cc1	.	89.2	.	90.3	.
COc1ccccc1NC(=S)N(Cc1ccco1)Cc1cc2cccc(C)c2[nH]c1=O	.	89.5	.	73.0	.
COc1ccc(/C=N/Nc2ccccc2)cc1Cn1nc(C)c([N+](=O)[O-])c1C	60.1	94.0	97.3	92.8	82.7
Cc1nn2c(NCCCN(C)C)c3c(nc2c1-c1ccccc1)CCC3	55.5	2.4*	10.2*	1.7*	6.6*
CCn1c(=O)cc(SCC(=O)Nc2ccc(OC)c(OC)c2)c2ccccc21	86.0	70.4	101.9	82.8	78.4
CCn1c(SCC(=O)Nc2ccc3c(c2)c2ccccc2n3CC)nnc1-c1cnccn1	97.2	38.0	95.2	62.5	18.1*
COc1ccccc1-c1c(C(F)(F)F)oc2cc(OCC(=O)Nc3cc(C)ccc3C)ccc2c1=O	.	85.9	.	76.7	.
CCCCOc1ccc(CN(C)c2ncnc(N)n2)cc1	78.2	55.4	91.2	60.0	34.9*
CC1=NN(c2ccccc2)C(=O)C1(C)[N+](=O)[O-] (configuration not stated)	.	90.9	.	100.4	.
COC(=O)/C=c1/s/c(=C(/C#N)C(=O)N2CCCCC2)n(-c2ccccc2)c1=O	86.5	89.9	101.6	98.8	35.9*
Cc1cccc(OCC(=O)Nc2cc(C)ccc2O)c1	81.6	86.5	95.4	94.7	24.4*
Cc1ccc(Nc2nc3ccccc3nc2-n2nc(C)cc2C)cc1	116.5	87.8	103.8	77.6	91.8
CC(C(=O)N1CCN(c2ccc(Cl)cc2)CC1)c1ncc(C(F)(F)F)cc1Cl (configuration not stated)	.	47.3	.	56.9	.
COc1cccc([C@@H]2Oc3ccc(OC)cc3C(=O)[C@H]2OC(=O)N[C@H](C)C2CCCCC2)c1	.	51.2	.	50.1	.
CCC(NC(=O)/C(=C\c1ccc2c(c1)OCO2)NC(C)=O)C(=O)O (configuration not stated)	.	93.6	.	98.6	.
O=C(OCc1cc(=O)n2cc(Br)ccc2n1)c1ccc(Cl)c(S(=O)(=O)NCc2ccccc2)c1	.	88.4	.	85.3	.
SMILES	HUVEC inhibit	HCT116 bCat-KO	Lung fibro prol	PTEN del growth	H69AR growth 86K
Cc1ccc(-c2nnc(SCC(=O)N3CCOCC3)nc2-c2ccc(C)cc2)cc1	97.8	49.1	97.6	59.1	18.8*
O=C(Nc1cccc(Cl)c1)Nc1nnc(-c2ccncc2)s1	.	3.8*	.	3.2*	.
CCC(C)n1c(C)nc2c(c1=O)c1nc3ccccc3nc1n2CCC1=CCCCC1 (configuration not stated)	99.4	37.0	98.4	43.4	3.6*
COCCCN1C(=O)c2[nH]nc(-c3ccccc3O)c2C1c1cccc(Cl)c1 (configuration not stated)	80.1	20.4	64.8	25.4	2.9*
CCNC(=O)NC(=O)CSc1ccccc1F	.	93.4	.	98.1	.
Cc1nc(S(=O)(=O)N(C)c2ccccc2)c(C#N)c(C)c1Cl	83.4	3.3*	39.4*	4.1	4.2*
CCCCNC(=O)c1ccc2c(SCC(=O)O)c3c(nc2c1)CCCC3	.	79.2	.	101.7	.
C1=C(c2ccc(-c3ccccc3)cc2)Nc2ncnn2C1c1ccco1 (configuration not stated)	81.9	84.1	101.5	83.7	18.4*
CCOC(=O)c1sc(=NC(=O)c2cc(OC)c(OC)c(OC)c2)n(C)c1C	92.3	22.0	97.4	13.4	11.1*
CC1=C(C(=O)Nc2ccccc2)C(c2ccncc2)C(C#N)=C(SCC(=O)Nc2ccccc2)N1 (configuration not stated)	90.8	86.6	102.4	93.2	10.8*
COc1ccc(N2CCN(c3ncnc4c3[nH]c3ccccc34)CC2)cc1	80.7	78.8	84.0	78.7	60.7
Cc1ccc(-n2nc(C)c(C3C(C#N)=C(N)OC4=C3C(=O)CCC4)c2Cl)cc1 (configuration not stated)	90.5	.	91.7	.	50.7
COc1ccc(CCn2c(N)c(C(=O)NCc3ccco3)c3nc4ccccc4nc32)cc1	.	40.4	.	32.5	.
Cc1ccc(C)c(S(=O)(=O)NC(CCC(N)=O)C(=O)O)c1 (configuration not stated)	87.3	.	106.2	.	93.1
CCC(C)Sc1nc2c([nH]c3ccccc32)c(=O)n1C (configuration not stated)	92.0	78.6	84.5	75.4	55.3
COc1ccc(NC(=O)C23CC4CC(C2)CC(c2ccc(C)cc2)(C4)C3)cc1	.	83.6	.	70.0	.
CC(C)OC(=O)/C(=C/c1cccnc1)NC(=O)c1ccccc1	.	93.1	.	84.8	.
COc1ccc(S(=O)(=O)N2CCCCC2)cc1NC(=O)CSc1ncnc2ccccc12	.	63.5	.	62.0	.
COc1cc2c(cc1OC)C(c1ccccc1)N(C(=O)CCl)CC2 (configuration not stated)	.	1.9*	.	2.0*	.
COc1ccc(CCNC(=O)c2ccc3nc(-c4ccco4)c(-c4ccco4)nc3c2)cc1OC	47.5	63.6	101.7	56.3	17.9*
CC(/C=N/NC(=O)c1cc(-c2cccnc2)nc2c1c(C)nn2-c1ccccc1)=C\c1ccccc1	.	63.3	.	62.0	.
CCOC(=O)/C(=C\c1ccccc1)C(=O)c1cc(C(C)=O)c(Nc2ccccc2)s1	3.8*	6.7	19.3*	2.4*	2.1*
CC(=O)c1ccc(NC(=O)Nc2cccc(Cl)c2)cc1	67.6	61.4	98.9	49.7	5.0*
Cc1cc(C)c2c(=O)n(CC(=O)N3CCC(N4CCCCC4)CC3)sc2n1	104.9	1.8*	76.0	1.9*	103.0
CCOC(=O)CN1C(=O)C(O)(CC(=O)c2ccco2)c2ccccc21 (configuration not stated)	107.5	78.7	100.5	71.7	25.7*
CCn1c(C)nc2cc(C(=O)n3cc(C(=O)c4ccccc4O)cn3)ccc21	.	105.5	.	97.5	.
